HSF1 inh – HSF1 inhibitors in luciferase reporter cells, primary screen, cell-based, NIH3T3, luminescence; NIH3T3-HGL HSE-luciferase, MG132-induced, luminescence 8 h; active compounds read low; activity change, negative = inhibition, % at 7.5 µM (by protocol); 300,000 compounds, 0.77% hits; AID 2098, 2009;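 active means more than half of replicate wells show activity change below -50%, luminescence cut by over half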;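 further: luciferase reports HSF-1 transcriptional activity via heat shock element; 0% = median of DMSO wells and -100% = zero luminescence signal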
T cruzi repl – inhibitors of intracellular T. cruzi growth, primary screen, luminescence, NIH3T3 host cells; T. cruzi beta-gal in NIH3T3, 90 h; inhibition, % (concentration not given with the values); 300,000 compounds, 1.4% hits; AID 1885, 2009;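 active means mean inhibition across valid replicates above about 55%, limit read from the data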;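 further: signal also drops with host cell toxicity which is not excluded here; 0% = plate median of DMSO wells and 100% = zero luminescence signal; higher percent means less beta-gal luminescence so fewer parasites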
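Assay system: NIH/3T3 host cells with β-galactosidase reporter T. cruzi; input: 5,000 host fibroblasts per well; compound: single 50 nL compound addition per well in DMSO; timing: ≥90 h infection period, 3 h prior cell attachment; measured by: GalScreen β-gal luminescence, detergent lysis, 60 min; evaluation: percent inhibition of parasite-derived β-gal signal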
GPR7 antagonist – GPR7 receptor antagonists, primary screen, cell-based, fluorescence, single concentration. 290,000 compounds, 1.1% hits. inhibition, % at 4.4 µM. AID 1861, 2009. GPR7-expressing cells, fluorescence antagonist assay; in the data active means inhibition above about 16%, passing the limit was not always enough;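 further: cells stimulated with the agonist NPW; 0% = agonist with vehicle and 100% = vehicle without agonist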
Target sequence (P48145 whole entry, looked up): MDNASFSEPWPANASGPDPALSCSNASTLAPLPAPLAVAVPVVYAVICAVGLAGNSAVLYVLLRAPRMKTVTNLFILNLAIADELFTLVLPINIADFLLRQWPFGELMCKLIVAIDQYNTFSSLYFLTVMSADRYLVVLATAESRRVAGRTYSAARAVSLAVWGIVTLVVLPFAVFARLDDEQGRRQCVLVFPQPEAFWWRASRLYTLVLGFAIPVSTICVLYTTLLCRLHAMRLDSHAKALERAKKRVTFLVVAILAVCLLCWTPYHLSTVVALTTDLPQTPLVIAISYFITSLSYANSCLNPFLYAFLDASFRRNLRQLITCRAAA
Jurkat NFkB inh – inhibitors of induced NF-kB luciferase reporter, primary screen, TCR NF-kB activation inhibitor project, cell-based, luminescence, uHTS; Jurkat, PMA/ionomycin-induced NF-kB luciferase reporter; AID 435003, 2010; inhibition, % at 4 µM; 330,000 compounds, 0.53% hits; in the data active means inhibition above about 50%
HSF1 activator – HSF-1 activators, primary screen, NIH3T3-HGL cells, MG132 stress, luminescence, single point; NIH3T3-HGL HSF-1 luciferase reporter, 8 h; 100% = twice DMSO control signal; activation, % at 9 µM; 300,000 compounds, 1.7% hits; AID 504408, 2011;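 active means mean replicate activation of at least 50% with a set share of replicates each reaching 50%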;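 further: 0% = median of the neutral control wells and 100% = twice that signal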
697 NFkB inh – inhibitors of PMA/ionomycin-induced NF-kB reporter, 697 cells, primary screen, B-cell NF-kB inhibitor project, cell-based, luminescence, uHTS. 697 B-cell NF-kB luciferase reporter, 16 h. inhibition, % at 4 µM. 330,000 compounds, 0.33% hits; in the data active means inhibition above about 35%
GPR7 antag cf – GPR7 receptor antagonists, confirmation, cell-based, fluorescence, single concentration | 2,400 compounds, 52% hits | shares compounds with GPR7 antagonist | inhibition, % at 4.4 µM | GPR7-expressing cells, calcium fluorescence antagonist mode; in the data active means inhibition above about 24%;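 further: stimulated with the GPR7 agonist NPW; 0% = agonist plus vehicle and 100% = vehicle alone without agonist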
MCHR1 antagonist – MCHR1 antagonists in cells, counter-screen for GPR7 antagonist project, cell-based, fluorescence, human; shares compounds with GPR7 antagonist; MCHR1-expressing cells, fluorescence antagonist assay; inhibition, % at 4.4 µM; 2,400 compounds, 62% hits; AID 2148, 2009; in the data active means inhibition above about 22%;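 further: 0% = vehicle with agonist and 100% = vehicle without agonist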
An asterisk follows results filed as active; ? = inconclusive; . = not tested or not shown. Most compounds without a hit are left out; they make up all but 4.8% or so of the library.

SMILES | HSF1 inh | T cruzi repl | GPR7 antagonist | Jurkat NFkB inh | HSF1 activator | 697 NFkB inh | GPR7 antag cf | MCHR1 antagonist
COc1ccc(CCNC(=O)COc2cc(C)cc3oc(=O)cc(C)c23)cc1 | 2.6 | 2.4 | 26.0* | -0.3 | 2.9 | 9.1 | 5.3 | 18.5
CN(C)/C=C/C(=O)c1ccc(Oc2ccccc2)cc1 | -0.3 | -8.6 | -2.1 | -68.6 | -7.6 | -87.2 | . | .
CC(=O)OCCNc1cc(Sc2nc3ccccc3[nH]2)c2nonc2c1[N+](=O)[O-] | 28.7 | 55.7* | 33.5* | . | 39.7 | . | 60.0* | 101.2*
CN(C)N1C(N)=C(C#N)C(c2cccc([N+](=O)[O-])c2)C2=C1CC(C)(C)CC2=O (stereo not drawn) | 2.5 | 17.5 | -1.8 | -15.2 | -2.3 | 1.8 | . | .
O=C(O)CCS(=O)(=O)c1nc(-c2cccs2)cc(C(F)(F)F)n1 | 14.2 | -31.6 | 0.5 | 10.9 | 32.5 | 21.2 | . | .
CC(C)n1cc(NC(=O)c2cc(-c3ccccc3)on2)cn1 | 1.0 | -50.5 | 24.3* | 26.9 | 4.6 | -131.9 | 14.3 | 30.0*
N#Cc1ccc(NC(=O)Nc2cccc(C#N)c2)cc1 | -4.1 | 18.5 | 25.4* | . | 2.0 | . | 36.0* | 55.1*
CCc1ccc(-c2cc(C)no2)cc1S(=O)(=O)NCc1ccccc1OC | -7.4 | 3.4 | 31.2* | -7.6 | 12.7 | -18.0 | 7.2 | 31.4*
c1ccc(-c2ccc(CN3CCSCC3)cc2)cc1 | -2.7 | 9.8 | 24.0* | -20.1 | 3.5 | -24.1 | -1.6 | 3.5
O=C(Nc1cccc(Cl)c1)c1cc(S(=O)(=O)NCCc2ccc(Cl)cc2)ccc1F | 13.7 | 44.3 | 21.0* | -6.6 | 46.0 | -1.2 | -7.7 | 42.5*
CCOc1ccccc1NC(=O)c1cccc(N2C(=O)CCC2=O)c1 | -4.6 | -9.2 | 3.8 | -1.6 | 5.5 | -1.1 | . | .
Clc1ccc(-c2csc(=Nc3cccnc3)n2CCCn2ccnc2)cc1Cl | -14.4 | 57.1* | 27.8* | -7.0 | -20.0 | -35.7 | 28.5* | 39.8*
COc1ccccc1C(CNC(=O)C1CC(=O)N(Cc2ccccc2)C1)N1CCCC1 (stereo not drawn) | . | . | . | -5.5 | . | 7.0 | . | .
Cc1ccc(CN(Cc2cc3cccc(C)c3[nH]c2=O)C(=S)NCCCN(C)C)cc1 | -10.7 | 1.5 | 35.6* | 0.3 | 9.9 | -7.5 | 47.0* | 29.9*
CCC(C)(C(=O)NC1CCCCC1)N(Cc1ccco1)C(=O)c1ccc2c(c1)OCO2 (stereo not drawn) | 18.9 | -2.4 | 34.4* | -9.1 | 31.3 | -2.4 | 34.4* | 11.7
COc1ccccc1C(=O)NNC(=O)c1cccc(C)c1 | 15.8 | -0.9 | -8.1 | -40.0 | 3.2 | -43.0 | . | .
O=C(COC(=O)c1ccccc1)NC12CC3CC(CC(C3)C1)C2 | . | . | . | -6.2 | . | 16.4 | . | .
COc1ccccc1OCC(=O)Nc1c2c(nn1-c1ccccc1)CS(=O)(=O)C2 | 3.7 | 6.6 | 23.3* | -14.3 | 6.2 | -11.8 | 0.7 | 4.3
CCOC(=O)N1CCN(Cc2cn[nH]c2-c2ccc(-c3ccccc3)cc2)CC1 | 19.5 | -13.5 | 24.7* | -9.0 | 33.2 | -27.5 | -8.6 | -5.0
CNC(=S)Nc1ccc(Br)cc1 | 1.0 | -9.4 | -6.0 | -6.2 | 5.0 | 4.7 | . | .
CC1CCC(C(C)C)C(OC(=O)COC(=O)c2ccc(=O)[nH]c2)C1 (stereo not drawn) | 0.6 | -1.4 | -10.5 | 2.7 | -7.3 | -14.4 | . | .
COc1ccc2c(c1OC)C(=O)OC2 | 3.6 | -9.0 | -13.5 | -7.9 | 8.1 | 7.4 | . | .
COc1cccc(/C=N/NC(=O)CN(CCc2ccccc2)S(=O)(=O)c2ccc(NC(C)=O)cc2)c1 | -5.5 | -2.3 | -9.8 | 6.7 | -11.3 | 8.7 | . | .
CC1(C)CC[C@]2(CO)CC[C@]3(C)C(=CCC4[C@@]5(C)CC[C@H](O)[C@@](C)(CO)C5CC[C@]43C)[C@@H]2C1 (stereo partly drawn) | . | . | . | 0.2 | . | 1.3 | . | .
CCc1ccc(CN2CCC(n3nccc3NC(=O)c3ccccc3C)CC2)cc1 | 2.5 | ? | 26.9* | 5.4 | -0.2 | 5.1 | 9.5 | 26.5*
SMILES | HSF1 inh | T cruzi repl | GPR7 antagonist | Jurkat NFkB inh | HSF1 activator | 697 NFkB inh | GPR7 antag cf | MCHR1 antagonist
COC(=O)c1cc2ccccn2c2c(C(=O)OC)c(C(=O)OC)cc1-2 | -0.9 | -15.6 | 31.4* | 0.4 | 0.1 | 8.6 | -3.0 | 21.9*
Cc1ccc(C2CC(C(F)F)n3ncc(C(=O)Nc4c(C)nn(Cc5c(F)cccc5Cl)c4C)c3N2)cc1 (stereo not drawn) | 14.6 | ? | 24.3* | 3.1 | 25.9 | 7.8 | 55.6* | 26.6*
O=C(c1ccc(OC2CCN(CCc3ccccc3)CC2)cc1)N1CCCC(O)C1 (stereo not drawn) | -0.9 | -16.7 | -9.7 | -9.2 | 7.3 | -7.3 | . | .
O=C(CS(=O)(=O)c1ccccc1)Nc1nnc(Cc2ccccc2)s1 | -2.2 | -20.8 | -16.3 | 1.8 | -1.6 | 13.1 | . | .
CCOC(=O)N1CCC(n2c(SCC(=O)NCCc3ccc(S(N)(=O)=O)cc3)nc3ccccc3c2=O)CC1 | 2.0 | 23.2 | 43.1* | 19.1 | 4.2 | 16.4 | 19.2 | 20.0
CCC(C)(C(=O)NC1CCCCC1)N(Cc1ccco1)C(=O)Cc1cccs1 (stereo not drawn) | 5.6 | 4.6 | 40.5* | 8.3 | 19.5 | 0.5 | 49.7* | 27.3*
COc1ccc(NC(=O)CCc2nnc3ccc(N4CCN(c5cccc(OC)c5)CC4)nn23)cc1 | -0.9 | -1.3 | 24.6* | -6.0 | -6.4 | -75.8 | 0.7 | 33.4*
O=C(Nc1ccc2c(c1)OCO2)c1cccs1 | 14.1 | -10.5 | 8.7 | -85.0 | 32.7 | -89.5 | . | .
Cn1ccnc1SCc1nc2c(cnn2-c2ccccc2)c(=O)[nH]1 | 7.9 | -14.9 | 24.4 | 2.6 | 0.1 | -4.8 | . | .
O=C(c1cccc(NS(=O)(=O)c2cccc(F)c2)c1)N1CCCC1 | -0.8 | -2.4 | -1.5 | 9.9 | 10.9 | -9.0 | . | .
CCOc1cc(CNC2CCCC2)cc(Cl)c1OCc1ccc(F)cc1 | -5.0 | -13.3 | 25.3* | 2.1 | 2.2 | 6.3 | 49.2* | 54.3*
CC(C)(C)CC(=O)Nc1cc2c3c(c1)CCC(=O)N3CCC2 | -3.2 | -4.4 | -9.1 | 3.5 | 0.6 | 6.9 | . | .
CC(C)(C)C(=O)NC1(C(F)(F)F)NC(=O)N(Cc2ccccc2)C1=O (stereo not drawn) | -2.1 | -13.3 | 24.9* | 1.4 | -8.5 | -14.1 | -0.4 | 9.0
O=C(COc1ccc2cc(Br)ccc2c1Br)N1CCOCC1 | . | . | -7.1 | -9.6 | . | 21.0 | . | .

Screens deposited in PubChem BioAssay by several laboratories.
